According to ChEMBL document CHEMBL4477218 (J Med Chem, 2016):
≈ marks a conversion by molar mass, not a printed value.

How the values were obtained:
Format in all cases: functional
[1] = tested on: Staphylococcus aureus; assay: Antibacterial activity against TMP/methicillin-resistant Staphylococcus aureus ATCC 43300 after 18 hrs by CLSI M100-S16 method; settings: ATCC 43300, 18 h
How it was run: (§1)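 Broth microdilution per CLSI guideline in Isosensitest broth, final inoculum 5 x 10^5 CFU/mL, 18 h at 37 °C. Growth read at A600. MIC taken as the lowest inhibitor concentration visually inhibiting growth, confirmed colorimetrically with Presto Blue. Isosensitest broth with 10 µg/mL thymidine used to check off-target antibacterial activity. Mutant strains were selected on agar containing 6x MIC of an earlier propargyl-linked antifolate and sequenced.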

[2] = tested on: Staphylococcus aureus; assay: Antibacterial activity against TMP/methicillin-resistant Staphylococcus aureus harboring DHFR F98Y mutant after 18 hrs by CLSI M100-S16 method; how it was run: as §1
[3] = tested on: Staphylococcus aureus; assay: Antibacterial activity against TMP/methicillin-resistant Staphylococcus aureus harboring DHFR H30N mutant after 18 hrs by CLSI M100-S16 method; how it was run: as §1
[4] = tested on: Staphylococcus aureus; assay: Antibacterial activity against TMP/methicillin-resistant Staphylococcus aureus harboring DHFR H149R mutant after 18 hrs by CLSI M100-S16 method; how it was run: as §1
[5] = tested on: Staphylococcus aureus; assay: Antibacterial activity against TMP/methicillin-resistant Staphylococcus aureus harboring DHFR H30N/F98Y double mutant after 18 hrs by CLSI M100-S16 method; how it was run: as §1
[6] = tested on: Staphylococcus aureus; assay: Antibacterial activity against TMP/methicillin-resistant Staphylococcus aureus harboring DHFR F98Y/H149R double mutant after 18 hrs by CLSI M100-S16 method; how it was run: as §1

| SMILES | MIC [1] [µg/mL] | MIC [2] [µg/mL] | MIC [3] [µg/mL] | MIC [4] [µg/mL] | MIC [5] [µg/mL] | MIC [6] [µg/mL] |
| --- | --- | --- | --- | --- | --- | --- |
| CCc1nc(N)nc(N)c1C#CC(C)c1cc(OC)cc(-c2ccncc2)c1 (centres undefined) | 0.0781 (≈ 0.209 µM) | 2.5 (≈ 6.69 µM) | 2.5 (≈ 6.69 µM) | 2.5 (≈ 6.69 µM) | 20 (≈ 53.6 µM) | 80 (≈ 214 µM) |
| CCc1nc(N)nc(N)c1C#CC(C)c1cc(-c2ccncc2)ccc1OC (centres undefined) | 0.625 (≈ 1.67 µM) | 2.5 (≈ 6.69 µM) | 2.5 (≈ 6.69 µM) | 2.5 (≈ 6.69 µM) | 20 (≈ 53.6 µM) | 40 (≈ 107 µM) |
| CCc1nc(N)nc(N)c1C#CCc1cc(-c2ccc(C(=O)O)cc2)ccc1OC | 0.0195 (≈ 0.0485 µM) | 0.156 (≈ 0.388 µM) | 0.156 (≈ 0.388 µM) | 0.156 (≈ 0.389 µM) | 6.25 (≈ 15.5 µM) | > 50 |
| CCc1nc(N)nc(N)c1C#C[C@H](C)c1cc(OC)cc(-c2ccc(C(=O)O)cc2)c1 | 0.0098 (≈ 0.0235 µM) | 0.0781 (≈ 0.188 µM) | – | 0.0391 (≈ 0.0939 µM) | – | 2.5 (≈ 6 µM) |
| CCc1nc(N)nc(N)c1C#C[C@@H](C)c1cc(OC)cc(-c2ccc(C(=O)O)cc2)c1 | 0.0098 (≈ 0.0235 µM) | – | 0.0781 (≈ 0.188 µM) | 0.0781 (≈ 0.188 µM) | 1.25 (≈ 3 µM) | 1.25 (≈ 3 µM) |
| CCc1nc(N)nc(N)c1C#CCc1cc(OC)cc(-c2ccc(C(=O)O)cc2)c1 | 0.0195 (≈ 0.0485 µM) | 0.156 (≈ 0.388 µM) | 0.156 (≈ 0.388 µM) | 0.156 (≈ 0.388 µM) | 5 (≈ 12.4 µM) | 10 (≈ 24.8 µM) |
| CCc1nc(N)nc(N)c1C#C[C@H](C)c1cc(-c2ccc(C(=O)O)cc2)ccc1OC | 0.0391 (≈ 0.0939 µM) | 0.156 (≈ 0.375 µM) | 0.156 (≈ 0.375 µM) | 0.0781 (≈ 0.188 µM) | > 40 | > 40 |
| CCc1nc(N)nc(N)c1C#C[C@H](C)c1cc2c(c(-c3ccncc3)c1)OCO2 | 0.0195 (≈ 0.0503 µM) | 1.25 (≈ 3.23 µM) | 2.5 (≈ 6.45 µM) | 2.5 (≈ 6.45 µM) | 20 (≈ 51.6 µM) | 20 (≈ 51.6 µM) |
| CCc1nc(N)nc(N)c1C#C[C@H](C)c1cc(OC)cc(-c2ccncc2)c1 | 0.0391 (≈ 0.105 µM) | 0.625 (≈ 1.67 µM) | 0.625 (≈ 1.67 µM) | 0.625 (≈ 1.67 µM) | 40 (≈ 107 µM) | 20 (≈ 53.6 µM) |
| CCc1nc(N)nc(N)c1C#CC(C)c1cc2c(c(-c3ccncc3)c1)OCO2 (centres undefined) | 0.0781 (≈ 0.202 µM) | 1.25 (≈ 3.23 µM) | 5 (≈ 12.9 µM) | 5 (≈ 12.9 µM) | 40 (≈ 103 µM) | 40 (≈ 103 µM) |
| CCc1nc(N)nc(N)c1C#CCc1cc(OC)c(OC)c(-c2ccncc2)c1 | 0.0195 (≈ 0.0501 µM) | 0.625 (≈ 1.6 µM) | 0.625 (≈ 1.6 µM) | 0.625 (≈ 1.6 µM) | 20 (≈ 51.4 µM) | 40 (≈ 103 µM) |
| CCc1nc(N)nc(N)c1C#C[C@@H](C)c1cc(-c2ccncc2)ccc1OC | 0.0195 (≈ 0.0522 µM) | 1.25 (≈ 3.35 µM) | 0.625 (≈ 1.67 µM) | 1.25 (≈ 3.35 µM) | 10 (≈ 26.8 µM) | 20 (≈ 53.6 µM) |
